Here are results for 8 molecules from ChEMBL document CHEMBL1138571, “Design, synthesis and evaluation of tetrahydropyran based COX-1/-2 inhibitors” (Eur J Med Chem, 2009).

pIC50: −log10 of the molar value.

Test [1] has as its target T1, Prostaglandin G/H synthase 1 (Ovis aries) (UniProt P05979).
T1 sequence (whole entry): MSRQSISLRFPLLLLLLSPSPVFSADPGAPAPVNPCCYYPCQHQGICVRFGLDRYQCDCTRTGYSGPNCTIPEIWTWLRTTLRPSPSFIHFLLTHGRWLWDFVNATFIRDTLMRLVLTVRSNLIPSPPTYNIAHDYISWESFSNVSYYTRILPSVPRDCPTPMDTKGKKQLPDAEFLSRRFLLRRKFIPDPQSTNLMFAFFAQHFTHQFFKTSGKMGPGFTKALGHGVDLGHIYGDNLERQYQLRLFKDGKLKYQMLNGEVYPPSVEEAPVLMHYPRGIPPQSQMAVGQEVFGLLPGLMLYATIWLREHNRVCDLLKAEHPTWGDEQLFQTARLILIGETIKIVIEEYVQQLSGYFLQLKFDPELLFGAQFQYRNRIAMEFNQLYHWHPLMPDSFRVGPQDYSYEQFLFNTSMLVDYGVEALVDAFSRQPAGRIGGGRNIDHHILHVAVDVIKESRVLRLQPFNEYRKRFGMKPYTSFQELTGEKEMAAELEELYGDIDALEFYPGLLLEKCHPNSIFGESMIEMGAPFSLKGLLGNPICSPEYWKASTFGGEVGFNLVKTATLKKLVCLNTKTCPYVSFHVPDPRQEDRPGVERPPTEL
The experiment in a line: Inhibition of ovine COX1 at 10 uM. The procedure, abridged:
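Ovine COX-1 enzyme assay in 96-well format following a standard procedure. Compounds were tested at a single concentration of 10^-5 M, in duplicate. Results are expressed as % inhibition.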

Test [2] has as its target T2, Prostaglandin G/H synthase 1 (Ovis aries, UniProt P05979).
T2 sequence (P05979 whole entry): T1 sequence (whole entry)
The experiment in a line: Inhibition of ovine COX1.

Test [3] has as its target T3, Prostaglandin G/H synthase 2 (Ovis aries, UniProt P79208).
T3 sequence (P79208 whole entry): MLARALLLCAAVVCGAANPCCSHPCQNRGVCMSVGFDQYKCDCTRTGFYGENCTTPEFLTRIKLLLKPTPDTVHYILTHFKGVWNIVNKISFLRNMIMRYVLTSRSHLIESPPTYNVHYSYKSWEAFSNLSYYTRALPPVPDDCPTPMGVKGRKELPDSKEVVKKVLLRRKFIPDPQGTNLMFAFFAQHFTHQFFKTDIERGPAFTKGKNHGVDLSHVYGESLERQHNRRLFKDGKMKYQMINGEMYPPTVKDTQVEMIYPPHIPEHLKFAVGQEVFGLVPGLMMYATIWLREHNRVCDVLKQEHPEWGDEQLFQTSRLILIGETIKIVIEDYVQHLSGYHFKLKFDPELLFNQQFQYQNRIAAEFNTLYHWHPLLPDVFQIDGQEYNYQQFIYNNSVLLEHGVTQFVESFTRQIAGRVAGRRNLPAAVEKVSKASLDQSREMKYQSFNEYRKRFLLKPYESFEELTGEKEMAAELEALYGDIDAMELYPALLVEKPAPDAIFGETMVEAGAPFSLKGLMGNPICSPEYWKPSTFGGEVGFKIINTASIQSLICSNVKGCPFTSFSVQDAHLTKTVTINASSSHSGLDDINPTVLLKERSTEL
Put plainly: Inhibition of ovine COX2.

Usually inhibition stands for the percentage by which the read-out fell short of the control. The term pIC50 denotes −log10 of the IC50, conventionally taken in molar units.

In test [1], `CC(C)Cc1ccc(C(C)C(=O)O)cc1` (configuration not stated) yielded an inhibition of 96%.
Regarding `C[C@]1(O)C[C@@H](CSC#N)O[C@@H](c2ccc(Br)cc2)C1`, the inhibition in test [1] was found to be 32%. In addition, the pIC50 in test [2] and in test [3] was less than 5.00 in each case.
Take `CCSC[C@@H]1C[C@](C)(O)C[C@H](c2ccc(Br)cc2)O1`: the inhibition in test [1] came to 24%. Further, the negative-log IC50 (pIC50) in test [2] and in test [3] was less than 5.00 throughout.
For the molecule `CCSC[C@@H]1C[C@](C)(O)C[C@H](c2ccc([N+](=O)[O-])cc2)O1`, the inhibition in test [1] turned out to be 34%. For the same molecule, the pIC50 in test [2] and in test [3] was less than 5.00 throughout.
Molecule `C[C@]1(O)C[C@@H](CSC#N)O[C@@H](c2ccc([N+](=O)[O-])cc2)C1` gave an inhibition in test [1] of 29%. For the same molecule, the pIC50 in test [2] and in test [3] was less than 5.00 each time.
In test [1], `CCSC[C@@H]1C[C@](C)(O)C[C@H](c2ccc(Cl)cc2)O1` came in with an inhibition of 34%. The pIC50 in test [2] and in test [3] was less than 5.00 in each case.
Take `CCSC[C@@H]1C[C@](C)(O)C[C@H](c2ccc(F)cc2)O1`: the inhibition in test [1] came out at 42%. Besides, the pIC50 in test [2] is less than 5.00; in test [3] it was greater than 6.00.
`C[C@]1(O)C[C@@H](CSC#N)O[C@@H](c2ccc(F)cc2)C1` yielded an inhibition in test [1] of 34%. The results for the pIC50 in test [2] and in test [3] were less than 5.00 and 6.00, respectively.
